Key:
[1] = Dose to produce photoinduced DNA cross-link formation on isolated DNA
Nucleic Acid [2] = assay: Apparent binding constant was determined by ethidium displacement assay in calf thymus; type: nucleic-acid assay; conditions: Bos taurus
[3] = tested on: Panel leukemia (Carcinoma cell lines); assay: In vitro photocytotoxicity is evaluated against human chronic myeloid leukemia cells grown in culture irradiated at 366 nM; type: functional, cell-based; conditions: light or radiation study
How it was run: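 K562 cells in RPMI 1640 with 10% FCS and 2 mM glutamine were exposed to drug at 0.01-100 μM final for 1 h at 37 °C in the dark. They were washed, then irradiated in PBS for 2 min at 366 nm (420 μW/cm², 5 cm, no filters). Cells were plated at 8 wells per sample and grown 4-5 days in the dark. Readout was MTT at 550 nm; IC50 was taken from the dose-response curve.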

[4] = tested on: Panel leukemia (Carcinoma cell lines); assay: In vitro photocytotoxicity is evaluated against human chronic myeloid leukemia cells grown in culture under the dark conditions; type: functional, cell-based
How it was run: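 Human chronic myeloid leukemia K562 cells were given a 1 h drug exposure (0.01-100 μM final, from DMSO stocks) at 37 °C in the dark, then washed, with no UV irradiation. Cells were cultured 4-5 days in the dark in 96-well plates, 8 wells per sample. MTT was added for 5 h and formazan dissolved in DMSO was read at 550 nm. IC50 was taken from the dose-response curve.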

Nucleic Acid [5] = assay: Apparent binding constant was determined by ethidium displacement assay in pol (dA-dT); type: nucleic-acid assay
Nucleic Acid [6] = assay: Apparent binding constant was determined by ethidium displacement assay in coliphage T4 DNA; type: nucleic-acid assay
Nucleic Acid [7] = assay: Apparent binding constant was determined by ethidium displacement assay in poly (dG-dC); type: nucleic-acid assay
[8] = Dose to produce […] on isolated DNA; no DNA cross-links

| XL50 [1] [µM] | Binding constant (Nucleic Acid [2]) [M⁻¹] | Binding constant (Nucleic Acid [5]) [M⁻¹] | Binding constant (Nucleic Acid [6]) [M⁻¹] | Binding constant (Nucleic Acid [7]) [M⁻¹] | XL50 [8] | Compound | IC50 [3] [µM] | IC50 [4] [µM] |
| --- | --- | --- | --- | --- | --- | --- | --- | --- |
| – | 100000 | 110000 | 100000 | 140000 | No DNA crosslinks | CN(C)CCNC(=O)c1nc(NC(=O)c2nc(NC(=O)CCCCOc3ccc4ccc(=O)oc4c3)cn2C)cn1C | 40 | > 100 |
| – | 170000 | 3.5e+06 | 120000 | 110000 | No DNA crosslinks | CN(C)CCNC(=O)c1cc(NC(=O)c2cc(NC(=O)CCCCOc3ccc4ccc(=O)oc4c3)cn2C)cn1C | 75 | > 100 |

Continued, compound first:

| Compound | XL50 [1] [µM] | Binding constant (Nucleic Acid [2]) [M⁻¹] | Binding constant (Nucleic Acid [5]) [M⁻¹] | Binding constant (Nucleic Acid [6]) [M⁻¹] | Binding constant (Nucleic Acid [7]) [M⁻¹] | XL50 [8] | IC50 [3] [µM] | IC50 [4] [µM] |
| --- | --- | --- | --- | --- | --- | --- | --- | --- |
| COc1c2occc2cc2ccc(=O)oc12 [METHOXSALEN] | 18 | 48000 | 17000 | 14000 | 25000 | – | 100 | > 100 |
| CN(C)CCNC(=O)c1nc(NC(=O)c2nc(NC(=O)CCCCOc3c4occc4cc4ccc(=O)oc34)cn2C)cn1C | 1.6 | 40000 | 90000 | 270000 | 210000 | – | 4.5 | 55 |
| CN(C)CCNC(=O)c1cc(NC(=O)c2cc(NC(=O)CCCCOc3c4occc4cc4ccc(=O)oc34)cn2C)cn1C | 0.005 | 550000 | 290000 | 660000 | 90000 | – | 0.3 | > 100 |
| Cn1cc(NC(=O)c2cc(NC(=O)c3cc(NC=O)cn3C)cn2C)cc1C(=O)NCCC(=N)N | – | 770000 | 3.48e+07 | 650000 | 200000 | – | – | – |

— ChEMBL document CHEMBL1127839, “In vitro photoinduced cytotoxicity and DNA binding properties of psoralen and coumarin conjugates of netropsin analogues: DNA sequence-directed alkylation and cross-link formation” (J Med Chem, 1994)
